# The entries come from a sample that favours hits as a whole.
# INS-1E ATP HTS = INS-1E beta cell protection from cytokine death. 20,000 compounds, 0.1% hits. protection from cytokine-induced ATP loss, % at 10 µM. INS-1E cytokine-induced death, ATP luminescence, 48 h; normalised: neutral wells 0, positive control 100;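 active = mean replicate protection from cytokine-induced ATP loss at least 50% and at least 75% of replicates each reaching 50%; inconclusive = meets only one of the two criteria, mean or replicate share; inactive = fails both the mean and replicate share criteria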
#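 Test system: INS-1E rat cells | Quantity: 8000 cells per well | Medium: Phenol-red-free RPMI with 5% fetal bovine serum | Reagent: Cytokine cocktail of IFN-γ, TNF-α and IL-1β | Doses: One compound concentration, pin transfer | Timing: 48 h co-treatment, 10 min post-lysis read | Technique: Luminescent ATP assay (CellTiter-Glo)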
# A1 apoptosis 2 = A1 inhibition read as caspase activation; caspase activation, % (test concentration not listed); MEF A1-2A-BIM cells, caspase-Glo luminescence, 3 h; percent of clofoctol response, DMSO zero; 24,000 tested, under 10 active; AID 2465; in the data active = caspase activation above about 5.9%; inconclusive = no clear call, values can overlap the other calls; inactive = below about 2.2%
#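 Test system – A1-2A-BIM-expressing MEF cells · Input – 2500 cells/well · Medium – RPMI-1640 growth medium with 10% FBS · Compound dosing – 50 nL pinned compound · Timing – 3 h compound exposure at 37 °C · Technique – Caspase-Glo luminescence (DEVD substrate) · Evaluation – Caspase-3/7 activity from luminescence increase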
# T cruzi intra = blocks T. cruzi growth inside host cells; activity score (inhibition), % at 5.01 µM; 22,000 compounds, 4.9% hits; intracellular Trypanosoma cruzi in host cells, plate reader; in the data active = activity score above about 55%; inconclusive = no clear call, values can overlap the other calls;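 note: parasites and compound incubated about four days before reading; 0% = median of neutral control wells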
# * marks the source's active call; other numbers are inactive results; ? = inconclusive; nt = no result given.
SMILES,INS-1E ATP HTS,A1 apoptosis 2,T cruzi intra
Cc1ncc(CO)c(/C=N/NC(=O)c2cccc(C(=O)NO)c2)c1O,-2.3,0.0,2.4
C[C@@H]1CN([C@H](C)CO)C(=O)Cc2cc(NC(=O)Nc3ccc(C(F)(F)F)cc3)ccc2O[C@H]1CN(C)Cc1ccncc1,15.8,0.8,-9.9
Cc1noc(C)c1S(=O)(=O)Nc1ccc2c(c1)C(=O)N([C@H](C)CO)C[C@H](C)[C@@H](CN(C)C(=O)Nc1ccc(C(F)(F)F)cc1)OCCCC[C@@H](C)O2,2.2,nt,58.0*
C[C@H](CO)N1C[C@H](C)[C@H](CN(C)Cc2ccncc2)Oc2c(NC(=O)c3ccncc3)cccc2C1=O,4.0,0.1,-8.0
COc1ccc([Si](C)(C)[C@H]2[C@H](CCn3cc(CCO)nn3)O[C@@]3(C(=O)N(Cc4ccc(N5CCOC5=O)cc4)c4ccccc43)[C@@H]2C)cc1,nt,0.0,nt
C[C@H]1CN([C@@H](C)CO)C(=O)Cc2cc(NC(=O)Nc3ccccc3)ccc2O[C@@H]1CN(C)Cc1ccc(C(=O)Nc2ccccc2N)cc1,nt,-1.0,nt
O=C(O)CCCCCCC(=O)N/N=C/c1cccnc1,11.2,-0.5,-11.8
C[C@@H]1CN([C@@H](C)CO)C(=O)c2cc(NC(=O)Nc3cccc4ccccc34)ccc2O[C@@H]1CN(C)S(=O)(=O)c1ccc(F)cc1,-12.6,-1.1,27.5
COc1ccc(S(=O)(=O)Nc2ccc3c(c2)CC(=O)N([C@H](C)CO)C[C@H](C)[C@H](CN(C)S(=O)(=O)c2ccc(C)cc2)O3)cc1,-2.5,-1.0,21.1
COc1ccc(Br)cc1/C=N/NC(=O)CCCCCC(=O)Nc1ccccc1O,-4.9,-0.2,10.6
C[C@@H]1CN([C@H](C)CO)C(=O)c2cccc(NC(=O)Nc3ccc(C(F)(F)F)cc3)c2O[C@@H]1CN(C)C(=O)NC1CCCCC1,-109.8,0.8,82.2*
C[C@@H]1CN([C@H](C)CO)C(=O)c2cccc(NC(=O)c3cnccn3)c2O[C@@H]1CN(C)S(=O)(=O)c1cccs1,-3.8,nt,5.7
[N-]=[N+]=NCC(=O)N1CCC2(CC1)C(=O)NCN2c1ccccc1,nt,0.7,nt
Cc1ccc(F)cc1S(=O)(=O)N[C@@H]1CCN(Cc2ccc(CC(C)C)cc2)C1,nt,0.5,nt
O=C(CCCCC(=O)N/N=C/c1ccco1)NO,13.8,-0.4,-2.0
C[C@@H]1CN([C@H](C)CO)C(=O)c2cc(NC(=O)Cc3cn(C)c4ccccc34)ccc2O[C@@H]1CN(C)Cc1ccc(Cl)c(Cl)c1,-15.2,nt,79.1*
COc1ccc(NC(=O)Nc2cccc3c2O[C@@H](CN(C)Cc2ccc(Cl)c(Cl)c2)[C@@H](C)CN([C@H](C)CO)C3=O)cc1,-14.8,nt,58.6*
C[C@@H]1CN([C@H](C)CO)C(=O)c2cccc(NC(=O)c3ccncc3)c2O[C@H]1CN(C)Cc1ccc(C(F)(F)F)cc1,1.7,2.0,78.7*
COc1ccc(S(=O)(=O)Nc2ccc3c(c2)CC(=O)N([C@@H](C)CO)C[C@H](C)[C@@H](CN(C)Cc2ccc(-c4ccccc4)cc2)O3)cc1,-65.8,nt,73.0*
C[C@@H]1CN([C@@H](C)CO)C(=O)c2cccc(NC(=O)NC3CCCCC3)c2O[C@@H]1CN(C)Cc1ccc(Cl)c(Cl)c1,-18.5,-0.6,-51.6
C[C@@H]1CN([C@H](C)CO)C(=O)c2cccc(NC(=O)c3nc4ccccc4s3)c2O[C@H]1CN(C)Cc1ccc(Cl)c(Cl)c1,-60.4,nt,50.9
O=C(NO)c1cccc(C(=O)N/N=C/c2cc3c(cc2Br)OCO3)c1,0.3,nt,1.1
C[C@@H]1CN([C@H](C)CO)C(=O)c2cccc(NC(=O)c3ccncc3)c2O[C@@H]1CN(C)Cc1ccc(C(F)(F)F)cc1,-4.9,0.1,-1.3
O=C(NO)c1ccc(C(=O)N/N=C/c2cc3c(cc2Br)OCO3)cc1,19.1,nt,-2.3
C[C@@H]1CN([C@@H](C)CO)C(=O)c2cccc(NC(=O)c3nc4ccccc4s3)c2O[C@@H]1CN(C)Cc1ccc(C(=O)Nc2ccccc2N)cc1,29.7,nt,?
SMILES,INS-1E ATP HTS,A1 apoptosis 2,T cruzi intra
COc1cccc(-c2cnc3c(c2)C(=O)N([C@H](C)CO)C[C@H](C)[C@H](CN(C)S(C)(=O)=O)O3)c1,nt,0.6,3.6
O=C(N/N=C/c1cccc2ccccc12)c1ccccc1O,-30.3,-3.5,-10.8
C[C@@H]1CN([C@@H](C)CO)C(=O)c2cccc(NC(=O)c3nc4ccccc4s3)c2O[C@@H]1CN(C)Cc1ccc(C(F)(F)F)cc1,-56.0,-0.6,61.4*
C[C@H](CO)N1C[C@H](C)[C@@H](CN(C)Cc2ccc(C(F)(F)F)cc2)Oc2c(NC(=O)c3ccncc3)cccc2C1=O,-15.1,0.4,83.3*
C[C@H](CO)N1C[C@H](C)[C@H](CN(C)Cc2ccncc2)Oc2ncc(-c3ccc(F)cc3)cc2C1=O,nt,0.3,7.0
Cc1ccc(/C=N/NC(=O)CCCCCCC(=O)NO)o1,nt,0.4,nt
C[C@H](CO)N1C[C@H](C)[C@@H](CN(C)Cc2ccc(Cl)c(Cl)c2)Oc2c(NC(=O)c3nc4ccccc4s3)cccc2C1=O,-28.2,-0.4,69.4*
C[C@@H]1CN([C@H](C)CO)C(=O)Cc2cc(NC(=O)Nc3cccc4ccccc34)ccc2O[C@@H]1CN(C)CC1CCCCC1,0.0,-1.3,50.3
O=C(CCCCCC(=O)N/N=C/c1cccnc1)NO,8.2,-0.4,-2.7
C[C@H](CO)N1C[C@H](C)[C@H](CN(C)Cc2ccccc2)Oc2ccc(NC(=O)Cc3cn(C)c4ccccc34)cc2CC1=O,1.3,-0.6,7.2
CN1C(=O)N[C@@H]2c3ccccc3O[C@@]1(C)[C@@H]2CO[Si](C)(C)C(C)(C)C,nt,-1.2,nt
O=C(NO)c1ccc(C(=O)N/N=C/c2cccc3ccccc23)cc1,-3.3,nt,9.3
C[C@H](CO)N1C[C@H](C)[C@H](CN(C)Cc2ccc(C(F)(F)F)cc2)Oc2c(NC(=O)CCCCCC(=O)Nc3ccccc3N)cccc2C1=O,8.9,1.1,73.4*
C[C@@H]1CN([C@@H](C)CO)C(=O)c2cccc(NC(=O)CCCCCC(=O)Nc3ccccc3N)c2O[C@H]1CN(C)Cc1ccc2c(c1)OCO2,25.2,0.2,58.6*
C[C@@H]1CN([C@H](C)CO)C(=O)Cc2cc(NC(=O)Nc3ccc(C(F)(F)F)cc3)ccc2O[C@@H]1CN(C)S(=O)(=O)c1ccc(Cl)cc1,5.9,0.1,58.4*
C[C@@H]1CCCCO[C@@H](CN(C)C(=O)Nc2ccc(C(F)(F)F)cc2)[C@@H](C)CN([C@H](C)CO)C(=O)c2cc(NS(=O)(=O)c3ccccc3)ccc2O1,-3.8,nt,60.7*
CC(C)=CCC[C@@H](C)C/C=N/NC(=O)CCCCCCC(=O)Nc1ccccc1O,3.9,-0.2,0.0
Cc1ccc(S(=O)(=O)N[C@@H](Cc2ccccc2)C(=O)NCCN=[N+]=[N-])cc1,nt,0.9,nt
Cc1noc(C)c1S(=O)(=O)Nc1ccc2c(c1)C(=O)N([C@H](C)CO)C[C@@H](C)[C@H](CN(C)C(=O)Nc1ccc(C(F)(F)F)cc1)OCCCC[C@@H](C)O2,nt,-1.3,nt

# Bioassay records as filed in PubChem.
